Assay results: ChEMBL document CHEMBL4257566, “Design, synthesis and structure-based optimization of novel isoxazole-containing benzamide derivatives as FtsZ modulators” (Eur J Med Chem, 2018)
In brackets after ≈: the same amount, converted by molar mass. Activity calls are given as the source filed them. No cut-off for these calls is given here.

Tests used:
Mus musculus = assay: Toxicity in mouse infected with methicillin-resistant Staphylococcus aureus ATCC 43300 assessed as mouse death at 30 mg/kg, ip administered 0.1, 6 hrs postinfection and measured after 1 week; assay type: organism-based; details: in vivo, 168 h
Method in brief: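 KM mice (about 20 g) infected i.v. with 5.4 × 10⁷ CFU MRSA in 0.1 mL saline. Dosing i.p. in vehicle of 1% DMAC, 30% TEG, 7% HPβCD in water (final), with a vehicle-only group. Deaths recorded for one week after bacterial inoculation.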

Staphylococcus aureus [1] = assay: Antibacterial activity against methicillin-resistant Staphylococcus aureus ATCC 43300 after 24 hrs by broth microdilution based CLSI method; assay type: functional; details: ATCC 43300, 24 h
Staphylococcus aureus [2] = assay: Bactericidal activity against methicillin-resistant Staphylococcus aureus ATCC 43300 incubated for 24 hrs followed by plating onto tryptic soy agar plates and further incubated for 24 hrs by broth microdilution based CLSI method; assay type: functional; details: ATCC 43300, 24 h
Method in brief: (§1)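 MBC taken from the CLSI broth microdilution plates. These held 2-fold serial dilutions from 64 to 0.125 µg/mL in cation-adjusted Mueller-Hinton broth, seeded with log-phase bacteria and incubated aerobically for 24 h at 37 °C. Well aliquots were plated on TSA and colonies counted after 24 h. MBC is the lowest concentration giving a ≥3-log CFU reduction.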

Staphylococcus aureus [3] = assay: Bactericidal activity against methicillin-resistant Staphylococcus aureus ATCC 43300 assessed as reduction in viable bacterial count at 8 ug/ml after 24 hrs by time-kill assay; assay type: functional, organism-based
Method in brief: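 Growing culture diluted to about 10⁶ CFU/mL in CAMH broth containing compound, then shaken at 37 °C. At set times, samples were serially diluted tenfold in CAMH broth and three dilutions plated on TSA. CFU/mL counted after 24 h at 37 °C. Detection limit 10³ CFU/mL. Points are the mean of two independent runs, with SD.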

Escherichia coli = assay: Antibacterial activity against Escherichia coli ATCC 25922 after 24 hrs by broth microdilution based CLSI method; assay type: functional; details: ATCC 25922, 24 h
Bacillus subtilis [4] = assay: Antibacterial activity against Bacillus subtilis ATCC 9372 after 24 hrs by broth microdilution based CLSI method; assay type: functional; details: ATCC 9372, 24 h
Bacillus pumilus = assay: Antibacterial activity against Bacillus pumilus CMCC63202 after 24 hrs by broth microdilution based CLSI method; assay type: functional; details: CMCC63202, 24 h
Pseudomonas aeruginosa = assay: Antibacterial activity against Pseudomonas aeruginosa ATCC 27853 after 24 hrs by broth microdilution based CLSI method; assay type: functional; details: ATCC 27853, 24 h
Staphylococcus aureus [5] = assay: Antibacterial activity against methicillin-resistant Staphylococcus aureus ATCC 43300 infected in mouse assessed as reduction of bacterial burden in blood at 30 mg/kg, ip administered 0.1, 6 hrs postinfection and measured at 24 hrs post last dose; assay type: functional, organism-based
Staphylococcus aureus [6] = assay: Bactericidal activity against Staphylococcus aureus ATCC 25923 incubated for 24 hrs followed by plating onto tryptic soy agar plates and further incubated for 24 hrs by broth microdilution based CLSI method; assay type: functional; details: ATCC 25923, 24 h
Staphylococcus aureus [7] = assay: Bactericidal activity against clinical isolate of penicillin-resistant Staphylococcus aureus incubated for 24 hrs followed by plating onto tryptic soy agar plates and further incubated for 24 hrs by broth microdilution based CLSI method; assay type: functional; method in brief: as §1
[8] = molecular target: T1, Cell division protein FtsZ (Bacillus subtilis (strain 168)) (UniProt P17865); assay: Induction of Bacillus subtilis FtsZ polymerization in presence of GTP by microtiter plate-based light-scattering assay
T1 sequence (whole entry): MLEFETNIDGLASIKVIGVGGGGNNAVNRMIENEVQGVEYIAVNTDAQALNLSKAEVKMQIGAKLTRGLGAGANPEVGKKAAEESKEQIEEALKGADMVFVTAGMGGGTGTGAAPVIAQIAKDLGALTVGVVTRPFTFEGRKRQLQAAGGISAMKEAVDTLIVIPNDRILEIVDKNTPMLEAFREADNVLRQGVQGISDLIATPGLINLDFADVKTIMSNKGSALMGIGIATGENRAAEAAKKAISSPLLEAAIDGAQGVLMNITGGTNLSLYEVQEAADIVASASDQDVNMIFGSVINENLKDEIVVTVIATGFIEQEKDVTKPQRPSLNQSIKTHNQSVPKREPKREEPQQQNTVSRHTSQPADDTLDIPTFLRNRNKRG
Method in brief: (§2)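 Recombinant purified B. subtilis FtsZ (5 µM) with 1 mM GTP in 50 mM MES, 50 mM KCl, 2 mM magnesium acetate, compound 0–10 µg/mL. Polymerization followed as light scattering (A340) continuously at 25 °C for 30 min. DMSO vehicle and a non-FtsZ control were included.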

Staphylococcus aureus [9] = assay: Antibacterial activity against Staphylococcus aureus; assay type: functional
Method in brief: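 CLSI broth microdilution: log-phase bacteria added to 2-fold serial dilutions (64 to 0.125 µg/mL) in cation-adjusted Mueller-Hinton broth, incubated aerobically 24 h at 37 °C. MIC read by turbidity as the last well showing no growth.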

Staphylococcus aureus [10] = assay: Antibacterial activity against Staphylococcus aureus ATCC 25923 after 24 hrs by broth microdilution based CLSI method; assay type: functional; details: ATCC 25923, 24 h
HeLa = assay: Cytotoxicity in human HeLa cells assessed as reduction in cell viability after 36 hrs by MTT assay; assay type: cell-based
Method in brief: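 HeLa cells seeded at 10⁴ cells/well and left overnight, then exposed to compound for 36 h. MTT (5 mg/mL solution) added for 4 h at 37 °C, medium replaced by DMSO for 10 min, absorbance read at 570 nm.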

Staphylococcus aureus [11] = assay: Antibacterial activity against clinical isolate of penicillin-resistant Staphylococcus aureus after 24 hrs by broth microdilution based CLSI method; assay type: functional
Bacillus subtilis [12] = assay: Potency index, ratio of PC190723 MIC to test compound MIC for antibacterial activity against Bacillus subtilis ATCC 9372 after 24 hrs by broth microdilution based CLSI method
Staphylococcus aureus [13] = assay: Selectivity ratio of MBC for Staphylococcus aureus ATCC 25923 to MIC for Staphylococcus aureus ATCC 25923; assay type: functional
[14] = molecular target: T1, Cell division protein FtsZ (Bacillus subtilis (strain 168)); assay: Induction of Bacillus subtilis FtsZ polymerization at 10 ug/ml in presence of GTP by microtiter plate-based light-scattering assay; method in brief: as §2

SMILES	MIC (Staphylococcus aureus [1])	MIC (Escherichia coli)	MIC (Bacillus subtilis [4])	MIC (Bacillus pumilus)	MIC (Pseudomonas aeruginosa)	MIC (Staphylococcus aureus [10])	MIC (Staphylococcus aureus [11])	further results
CC(=O)NC[C@H]1CN(c2ccc(N3CCOCC3)c(F)c2)C(=O)O1 [LINEZOLID]	1 mg/L (≈ 2.96 µM)	> 64 mg/L	1 mg/L (≈ 2.96 µM)	1 mg/L (≈ 2.96 µM)	> 64 mg/L	–	–	Activity (Mus musculus): Non-Toxic; MBC (Staphylococcus aureus [2]): 32 mg/L (≈ 94.9 µM); Activity (Staphylococcus aureus [3]): Active; Activity (Staphylococcus aureus [5]): Active; MBC (Staphylococcus aureus [6]): 32 mg/L (≈ 94.9 µM); MBC (Staphylococcus aureus [7]): 32 mg/L (≈ 94.9 µM)
O=C(O)c1cn(C2CC2)c2cc(N3CCNCC3)c(F)cc2c1=O	–	–	–	–	–	–	–	Activity [8]: inactive
Nc1nonc1C(=O)N/N=C/c1cc(Cl)cc(Cl)c1O	–	–	–	–	–	–	–	MIC (Staphylococcus aureus [9]): 16 mg/L (≈ 50.6 µM)
CC(C)(C)c1ccc(-c2ccc(CNC(=N)N)cc2)cc1	–	–	–	–	–	–	–	MIC (Staphylococcus aureus [9]): 1 mg/L (≈ 3.55 µM)
Cc1cc(C(C)(C)C)cc(C)c1-c1cc(COc2ccc(F)c(C(N)=O)c2F)no1	2 mg/L (≈ 4.83 µM)	> 64 mg/L	> 64 mg/L	0.06 mg/L (≈ 0.145 µM)	> 64 mg/L	1 mg/L (≈ 2.41 µM)	2 mg/L (≈ 4.83 µM)	IC50 (HeLa): > 128 mg/L
CCCCc1ccc(-c2cc(COc3ccc(F)c(C(N)=O)c3F)on2)cc1	2 mg/L (≈ 5.18 µM)	> 64 mg/L	0.03 mg/L (≈ 0.0776 µM)	0.25 mg/L (≈ 0.647 µM)	> 64 mg/L	> 64 mg/L	> 64 mg/L	Ratio (Bacillus subtilis [12]): >16
CCCCC(CC)COc1ccc(F)c(C(N)=O)c1F (stereo not given)	–	–	–	–	–	–	–	MIC (Staphylococcus aureus [9]): 4 mg/L (≈ 14 µM)
CC[C@H]1OC(=O)[C@H](C)[C@@H](O[C@H]2C[C@@](C)(OC)[C@@H](O)[C@H](C)O2)[C@H](C)[C@@H](O[C@@H]2O[C@H](C)C[C@H](N(C)C)[C@H]2O)[C@](C)(OC)C[C@@H](C)C(=O)[C@H](C)[C@@H](O)[C@]1(C)O [CLARITHROMYCIN]	–	–	–	–	–	0.125 mg/L (≈ 0.167 µM)	–	MBC (Staphylococcus aureus [6]): 4 mg/L (≈ 5.35 µM); Ratio (Staphylococcus aureus [13]): 32
NC(=O)c1c(F)ccc(OCc2ccccc2)c1F	–	–	–	–	–	–	–	MIC (Staphylococcus aureus [9]): 32 mg/L (≈ 122 µM)
NC(=O)c1c(F)ccc(OCc2nc3cc(Cl)cnc3s2)c1F	1 mg/L (≈ 2.81 µM)	> 64 mg/L	0.5 mg/L (≈ 1.41 µM)	0.5 mg/L (≈ 1.41 µM)	> 64 mg/L	1 mg/L (≈ 2.81 µM)	1 mg/L (≈ 2.81 µM)	MIC (Staphylococcus aureus [9]): 1 mg/L (≈ 2.81 µM)
CC(C)(C)c1ccc(-c2cc(COc3ccc(F)c(C(N)=O)c3F)on2)cc1	4 mg/L (≈ 10.4 µM)	> 64 mg/L	0.03 mg/L (≈ 0.0776 µM)	0.25 mg/L (≈ 0.647 µM)	> 64 mg/L	8 mg/L (≈ 20.7 µM)	8 mg/L (≈ 20.7 µM)	Ratio (Bacillus subtilis [12]): >16; IC50 (HeLa): > 128 mg/L; Activity [14]: inactive
NC(=O)c1c(F)ccc(OCc2cc(-c3ccc(Cl)c(Cl)c3)on2)c1F	> 64 mg/L	> 64 mg/L	> 64 mg/L	> 64 mg/L	> 64 mg/L	> 64 mg/L	> 64 mg/L	–
NC(=O)c1c(F)ccc(OCc2cc(-c3ccccc3Cl)no2)c1F	> 64 mg/L	> 64 mg/L	8 mg/L (≈ 21.9 µM)	16 mg/L (≈ 43.9 µM)	> 64 mg/L	> 64 mg/L	> 64 mg/L	–
NC(=O)c1c(F)ccc(OCc2cc(-c3ccc(Cl)c(Cl)c3)no2)c1F	> 64 mg/L	> 64 mg/L	64 mg/L (≈ 160 µM)	> 64 mg/L	> 64 mg/L	> 64 mg/L	> 64 mg/L	–
CC(C)=Cc1cc(COc2ccc(F)c(C(N)=O)c2F)on1	> 64 mg/L	> 64 mg/L	32 mg/L (≈ 104 µM)	> 64 mg/L	> 64 mg/L	> 64 mg/L	> 64 mg/L	–
CN(C)c1ccc(-c2cc(COc3ccc(F)c(C(N)=O)c3F)on2)cc1	> 64 mg/L	> 64 mg/L	> 64 mg/L	> 64 mg/L	> 64 mg/L	> 64 mg/L	> 64 mg/L	–
Cc1c(COc2ccc(F)c(C(N)=O)c2F)noc1-c1ccc(C(C)(C)C)cc1	> 64 mg/L	> 64 mg/L	0.5 mg/L (≈ 1.25 µM)	1 mg/L (≈ 2.5 µM)	> 64 mg/L	> 64 mg/L	> 64 mg/L	–
NC(=O)c1c(F)ccc(OCc2cc(-c3ccc4c(c3)OCO4)no2)c1F	> 64 mg/L	> 64 mg/L	4 mg/L (≈ 10.7 µM)	> 64 mg/L	> 64 mg/L	> 64 mg/L	> 64 mg/L	–
CCOc1ccc(-c2cc(COc3ccc(F)c(C(N)=O)c3F)on2)cc1	> 64 mg/L	> 64 mg/L	1 mg/L (≈ 2.67 µM)	> 64 mg/L	> 64 mg/L	> 64 mg/L	> 64 mg/L	–
NC(=O)c1c(F)ccc(OCc2cc(-c3ccc(Cl)cc3Cl)on2)c1F	> 64 mg/L	> 64 mg/L	0.5 mg/L (≈ 1.25 µM)	8 mg/L (≈ 20 µM)	> 64 mg/L	> 64 mg/L	> 64 mg/L	–
CC(C)c1ccc(-c2cc(COc3ccc(F)c(C(N)=O)c3F)on2)cc1	> 64 mg/L	> 64 mg/L	2 mg/L (≈ 5.37 µM)	32 mg/L (≈ 85.9 µM)	> 64 mg/L	> 64 mg/L	> 64 mg/L	–
COc1cccc(-c2cc(COc3ccc(F)c(C(N)=O)c3F)no2)c1	> 64 mg/L	> 64 mg/L	64 mg/L (≈ 178 µM)	> 64 mg/L	> 64 mg/L	> 64 mg/L	> 64 mg/L	–
